Assay results published in ChEMBL document CHEMBL5036342, “Indomethacin-based PROTACs as pan-coronavirus antiviral agents” (Eur J Med Chem, 2021).

How the values were obtained:
[1] = Selectivity index, ratio of CC50 for cytotoxicity against African green monkey Vero E6 cells to EC50 for antiviral activity against SARS-COV2/NL/2020 infected in African green monkey Vero E6 cells; format: toxicity, cell-based, Vero C1008; conditions: read-out: Ratio CC50/EC50
SARS-CoV-2 [2] = experiment: Antiviral activity against SARS-COV2/Padova/2020 infected in African green monkey Vero E6 cells assessed as inhibition of plaque formation measured after 3 days by Plaque reduction assay; format: functional, organism-based; conditions: Severe acute respiratory syndrome coronavirus 2, Padova/2020, Vero C1008, 72 h
Vero C1008 = experiment: Cytotoxicity against African green monkey Vero E6 cells assessed as reduction of cell viability measured after 72 hrs by MTT assay; format: cell-based; conditions: chlorocebus sabaeus, vero c1008, 72 h
Method in brief: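 Uninfected Vero E6 cells were exposed to compound for 72 h and viability read by MTT. CC50 is the concentration reducing viability by 50%.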

SARS-CoV-2 [3] = experiment: Antiviral activity against SARS-CoV-2/NL/2020 infected in African green monkey Vero E6 cells assessed as inhibition of plaque formation measured after 3 days by Plaque reduction assay; format: functional, organism-based; conditions: Severe acute respiratory syndrome coronavirus 2, NL/2020, Vero C1008, 72 h
[4] = Selectivity index, ratio of CC50 for cytotoxicity against African green monkey Vero E6 cells to EC50 for antiviral activity against SARS-COV2/Padova/2020 infected in African green monkey Vero E6 cells; format: toxicity, cell-based, Vero C1008; conditions: read-out: Ratio CC50/EC50
MRC5 = experiment: Cytotoxicity against human MRC5 cells assessed as reduction in cell viability measured after 72 hrs by MTT assay; format: cell-based; conditions: mrc5, 72 h
Method in brief: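 MRC-5 cells were exposed to compound for 72 h and viability read by MTT. CC50 is the concentration reducing viability by 50%.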

Human coronavirus OC43 = experiment: Antiviral activity against Human coronavirus OC43 infected in human MRC5 cells assessed as inhibition of plaque formation measured after 3 days by Plaque reduction assay; format: functional, cell-based; conditions: Betacoronavirus 1, MRC5, 72 h
Method in brief: (§1)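 MRC-5 cells were seeded at 6×10^4 per well and infected the next day with 80 PFU per well. After the inoculum was removed, the overlay held graded compound concentrations, 3% FBS and 0.6% methylcellulose. Monolayers were fixed and stained after 3 days, and plaques counted. EC50 is the concentration giving 50% plaque inhibition, with 95% profile-likelihood CI. n = 3 independent experiments in duplicate.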

Human coronavirus 229E = experiment: Antiviral activity against Human coronavirus 229E infected in human MRC5 cells assessed as inhibition of plaque formation measured after 3 days by Plaque reduction assay; format: functional, organism-based; conditions: MRC5, 72 h; method in brief: as §1
SARS-CoV-2 [5] = experiment: Antiviral activity against SARS-CoV-2 infected in African green monkey Vero E6 cells assessed as reduction in virus induced cytopathic effect measured after 4 days by MTT assay; format: functional, organism-based; conditions: Severe acute respiratory syndrome coronavirus 2, Vero C1008, 96 h
[6] = Cytotoxicity against African green monkey Vero E6 cells infected with SARS-CoV-2 assessed as reduction of cell viability measured after 48 hrs by MTT assay; format: cell-based, Vero C1008; conditions: chlorocebus sabaeus
Canine coronavirus = experiment: Antiviral activity against Canine coronavirus infected in dog A-72 cells assessed as inhibition of viral replication; format: functional, cell-based; conditions: Alphacoronavirus 1, A-72
SARS-CoV = experiment: Antiviral activity against SARS-CoV infected in African green monkey Vero E6 cells assessed as inhibition of viral replication; format: functional, organism-based; conditions: Severe acute respiratory syndrome-related coronavirus, Vero C1008

Row | SMILES | selectivity ratio [1] | EC50 (SARS-CoV-2 [2]) | CC50 (Vero C1008) | EC50 (SARS-CoV-2 [3]) | selectivity ratio [4] | CC50 (MRC5) | EC50 (Human coronavirus OC43) | EC50 (Human coronavirus 229E) | EC50 (SARS-CoV-2 [5]) | CC50 at 48 h [6] | IC50 (Canine coronavirus) | LC50 (Canine coronavirus; read-out: LD50 (the source's name)) | IC50 (SARS-CoV)
1 | CCC(CC)COC(=O)[C@H](C)N[P@](=O)(OC[C@H]1O[C@@](C#N)(c2ccc3c(N)ncnn23)[C@H](O)[C@@H]1O)Oc1ccccc1 [REMDESIVIR] | 2490 | 0.25 µM | 373 µM | 0.15 µM | 1490 | – | – | – | – | – | – | – | –
2 | COc1ccc2c(c1)c(CC(=O)NCCOCCOCC(=O)N[C@H](C(=O)N1C[C@H](O)C[C@H]1C(=O)N[C@@H](C)c1ccc(-c3scnc3C)cc1)C(C)(C)C)c(C)n2C(=O)c1ccc(Cl)cc1 | > 4 | > 50 µM | > 200 µM | > 50 µM | > 4 | – | – | – | – | – | – | – | –
3 | COc1ccc2c(c1)c(CC(=O)NCCCCCCC(=O)N[C@H](C(=O)N1C[C@H](O)C[C@H]1C(=O)N[C@@H](C)c1ccc(-c3scnc3C)cc1)C(C)(C)C)c(C)n2C(=O)c1ccc(Cl)cc1 | > 11 | 25.4 µM | > 200 µM | 18.1 µM | > 8 | > 250 µM | 4.7 µM | 36.5 µM | – | – | – | – | –
4 | COc1ccc2c(c1)c(CC(=O)NCCN1CCN(C(=O)CCC(=O)N[C@H](C(=O)N3C[C@H](O)C[C@H]3C(=O)N[C@@H](C)c3ccc(-c4scnc4C)cc3)C(C)(C)C)CC1)c(C)n2C(=O)c1ccc(Cl)cc1 | > 12 | 29.8 µM | > 250 µM | 21.5 µM | > 8 | 238 µM | 2.5 µM | 3.2 µM | – | – | – | – | –
5 | COc1ccc2c(c1)c(CC(=O)NCCCCC(=O)N[C@H](C(=O)N1C[C@H](O)C[C@H]1C(=O)N[C@@H](C)c1ccc(-c3scnc3C)cc1)C(C)(C)C)c(C)n2C(=O)c1ccc(Cl)cc1 | > 4 | > 50 µM | > 200 µM | > 50 µM | > 4 | – | – | – | – | – | – | – | –
6 | COc1ccc2c(c1)c(CC(=O)O)c(C)n2C(=O)c1ccc(Cl)cc1 [INDOMETHACIN] | > 5 | – | > 500 µM | 94.9 µM | – | – | – | – | > 400 µM | > 100 µM | 5 µM | 550 µM | 50 µM
